Measurements pooled from the literature.
Compare with care: the assays were run in different laboratories.
HTR2C: 5-hydroxytryptamine receptor 2C (HTR2C, Homo sapiens, UniProt P28335)
blaNDM-1: Metallo-beta-lactamase type 2 (blaNDM-1, Klebsiella pneumoniae, UniProt C7C422)
HTR2B: 5-hydroxytryptamine receptor 2B (HTR2B, Homo sapiens, UniProt P41595)
Tmem97: Sigma intracellular receptor 2 (Tmem97, Rattus norvegicus, UniProt Q5U3Y7)

Compound | target | test | conditions | quantity | result
CSC[C@@]12C[C@@H]1[C@@H](n1cnc3c(N[C@H](C(C)C)C4CC4)nc(Cl)nc31)[C@H](O)[C@@H]2O | HTR2C | ligand displacement, radioligand |  | Ki | 2570 nM
COc1cc2c3c(c1OC)-c1ccccc1C[C@H]3N(C)CC2 | HTR2C | ligand displacement, radioligand | cell membranes | Ki | 22.2 nM
CSc1nc(N[C@H](C(C)C)C2CC2)c2ncn([C@H]3[C@H](O)[C@H](O)[C@]4(CO)C[C@H]34)c2n1 | HTR2C | ligand displacement, radioligand |  | Ki | 432 nM
CC1(C)S[C@H]2CS[C@H](CS)N2[C@@H]1C(=O)O | blaNDM-1 | enzyme activity, inhibitor, absorbance | pH 7.5 | Ki | 18000 nM
CN(C)CCc1c[nH]c2ccc(Cn3cncn3)cc12 | HTR2B | calcium signal, agonist, fluorescence |  | EC50 | 14000 nM
O=C(O)[C@H]1CS[C@@H]2CS[C@@H](CS)N12 | blaNDM-1 | enzyme activity, inhibitor, absorbance | pH 7.5 | Ki | 19000 nM
CCCCN1CCc2cc(OC)c(OC)cc2C1 | Tmem97 | ligand displacement, radioligand | cell membranes | Ki | 15 nM
CCC1CCN(C(=O)[C@H](CCCNC(=N)N)NS(=O)(=O)c2cccc3c(N(C)C)cccc23)CC1 | Prothrombin (F2, Bos taurus, UniProt P00735) | binding, ITC |  | Kd | 22 nM
CC(C)C(Nc1nc(Cl)nc2c1ncn2[C@H]1[C@H](O)[C@H](O)[C@]2(CO)C[C@H]12)C(C)C | HTR2C | ligand displacement, radioligand |  | Ki | 1160 nM
C[C@H](N)Cn1ncc2ccc3c(c21)CCCO3 | 5-hydroxytryptamine receptor 2A (Rattus norvegicus, UniProt P14842) | calcium signal, agonist, fluorescence |  | EC50 | 22.5 nM
COc1ccc2cccc(C(CO)CNC(=O)CF)c2c1 (centres unmarked) | Melatonin receptor type 1A (MTNR1A, Homo sapiens, UniProt P48039) | GTPγS binding, agonist, radiometric | cell membranes | EC50 | 79.4 nM
CCN(CC)CCNC(=O)c1ccc(F)cc1 | Tmem97 | ligand displacement, radioligand | cell membranes | Ki | 120000 nM
COc1cc(CC(C)N)c(OC)cc1I (racemic) | HTR2C | ligand displacement, radioligand |  | Ki | 0.42 nM
CCCN1CCc2cc(OC)cc3c2[C@H]1Cc1ccc(O)c(O)c1-3 | D(3) dopamine receptor (Drd3, Rattus norvegicus, UniProt P19020) | binding, radioligand | cell membranes | Kd | 2.02 nM
COc1cc2c3c(c1OC)-c1ccccc1CC3NCC2 (centres unmarked) | HTR2C | ligand displacement, radioligand | cell membranes | Ki | 446 nM
CC(C)[C@@H](Nc1nc(I)nc2c1ncn2[C@H]1[C@H](O)[C@H](O)[C@]2(CO)C[C@H]12)C1CC1 | HTR2C | ligand displacement, radioligand |  | Ki | 344 nM
COc1cc(CC(C)N)c(OC)cc1I (centres unmarked) | HTR2B | ligand displacement, radioligand |  | Ki | 1.2 nM
